{
  "source": "the RNAGym collection of RNA variant scans (doi:10.1126/science.aae0568)",
  "parents": {"B1": {"name": "tRNA (parent)", "chain": "GUUCCGUUGGCGUAAUGGUAACGCGUCUCCCUCCUAAGGAGAAGACUGCGGGUUCGAGUCCCGUACGGAACG"}},
  "note": "Variants at the floor of the assay were thinned out.",
  "data": [
    {"variants_of": "B1", "assay": "yeast fitness relative to wild type (ratio to wild type); higher = fitter; tRNA-Arg(CCU), competitive growth, 37 C, YPD", "in_short": "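Start and end populations of a pooled competition were compared by 100-nucleotide paired-end sequencing of gene amplicons. The Saccharomyces cerevisiae strains carried tRNA-Arg(CCU) gene variants at the native genomic locus, synthesised with a 3% per-site mutation rate at 69 sites, and competed in YPD at 37°C for 24 hours in six parallel replicates. Darwinian fitness relative to wild type was based on the change in genotype frequencies. Genotypes required ≥ 100 starting reads, and estimates < 0.5 were set to 0.5.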", "values": [
      {"variant": "GUUCCGUUGACGUAAUGGUAACGCGUCUCCCUUCUAAGGAGAAGACUGCGGGUUCGAGUCCCGAACGGAACG", "note": "[G10A C33U U64A]", "yeast fitness": 0.553},
      {"variant": "GUUCCGUUGACGUAAUGGUAACGCGUCUCCCUCAUAAGGAGAAGACUGCGGGUUCGAGUCCCGUACGGAACG", "note": "[G10A C34A]", "yeast fitness": 0.712},
      {"variant": "GUUCCGUUGACGUAAUGGUAACGCGUCUCCCUCAAAAGGAGAAGACUGCGGGUCCGAGUCCCGUACGGAACG", "note": "[G10A C34A U35A U54C]", "yeast fitness": 0.522},
      {"variant": "GUUCCGUUGACGUAAUGGUAACGCGUCUCCCUCUUAAGGAGAGGACUGCGGGUUCGAGUCCCGUACGGAACG", "note": "[G10A C34U A43G]", "yeast fitness": "≤ 0.5"},
      {"variant": "GUUCCGUUGACGUAAUGGUAACGCGUCUCCCUCCUAAGGAGAAGAUUGCGGGUUCGAGUCCCGUACGGAACG", "note": "[G10A C46U]", "yeast fitness": 0.812},
      {"variant": "GUUCCGUUGACGUAAUGGUAACGCGUCUCCCUCCUAAGGAGAAGACUGAGGGUUCGAGUCUCGUACGGAACG", "note": "[G10A C49A C61U]", "yeast fitness": "≤ 0.5"},
      {"variant": "GUUCCGUUGACGUAAUGGUAACGCGUCUCCCUCCUAAGGAGAAGACUGGGGGUUCGAGUCCCGUACGGAACG", "note": "[G10A C49G]", "yeast fitness": 0.668},
      {"variant": "GUUCCGUUGACGUAAUGGUAACGCGUCUCCCUCCUAAGGAGAAGACUGUGGGUUCGAGUCCCGUACGGAACG", "note": "[G10A C49U]", "yeast fitness": 0.697},
      {"variant": "GUUCCGUUGACGUAAUGGUAACGCGUCUCCCUCCUAAGGAGAAGACUGUGGGUUCGAGUCCCGUACGGUACG", "note": "[G10A C49U A69U]", "yeast fitness": "≤ 0.5"},
      {"variant": "GUUCCGUUGACGUAAUGGUAACGCGUCUCCCUCCUAAGGAGAAGACUGCGGGUUAGAGUCCCGUACGGAACG", "note": "[G10A C55A]", "yeast fitness": 0.67},
      {"variant": "GUUCCGUUGACGUAAUGGUAACGCGUCUCCCUCCUAAGGAGAAGACUGCGGGUUGGAGUACCGUAAGGUACG", "note": "[G10A C55G C60A C66A A69U]", "yeast fitness": "≤ 0.5"},
      {"variant": "GUUCCGUUGACGUAAUGGUAACGCGUCUCCCUCCUAAGGAGAAGACUGCGGGUUGGAAUCCCGUACGGAACG", "note": "[G10A C55G G58A]", "yeast fitness": "≤ 0.5"},
      {"variant": "GUUCCGUUGACGUAAUGGUAACGCGUCUCCCUCCUAAGGAGAAGACUGCGGGUUCGAGUACCGUACGGAACG", "note": "[G10A C60A]", "yeast fitness": 0.691},
      {"variant": "GUUCCGUUGACGUAAUGGUAACGCGUCUCCCUCCUAAGGAGAAGACUGCGGGUUCGAGUGCCGUACGGAUCG", "note": "[G10A C60G A70U]", "yeast fitness": "≤ 0.5"},
      {"variant": "GUUCCGUUGACGUAAUGGUAACGCGUCUCCCUCCUAAGGAGAAGACUGCGGGUUCGAGUCACGUACGGAACG", "note": "[G10A C61A]", "yeast fitness": "≤ 0.5"},
      {"variant": "GUUCCGUUGACGUAAUGGUAACGCGUCUCCCUCCUAAGGAGAAGACUGCGGGUUCGAGUCGCGUACGGAACG", "note": "[G10A C61G]", "yeast fitness": "≤ 0.5"},
      {"variant": "GUUCCGUUGACGUAAUGGUAACGCGUCUCCCUCCUAAGGAGAAGACUGCGGGUUCGAGUCGCGUAUGGUACG", "note": "[G10A C61G C66U A69U]", "yeast fitness": "≤ 0.5"},
      {"variant": "GUUCCGUUGACGUAAUGGUAACGCGUCUCCCUCCUAAGGAGAAGACUGCGGGUUCGAGUCUCGUACGGAACG", "note": "[G10A C61U]", "yeast fitness": 0.744},
      {"variant": "GUUCCGUUGACGUAAUGGUAACGCGUCUCCCUCCUAAGGAGAAGACUGCGGGUUCGAGUCCGGUACGGAACG", "note": "[G10A C62G]", "yeast fitness": 0.64},
      {"variant": "GUUCCGUUGACGUAAUGGUAACGCGUCUCCCUCCUAAGGAGAAGACUGCGGGUUCGAGUCCUGUACGGAUCG", "note": "[G10A C62U A70U]", "yeast fitness": 0.531},
      {"variant": "GUUCCGUUGACGUAAUGGUAACGCGUCUCCCUCCUAAGGAGAAGACUGCGGGUUCGAGUCCCGUAAGGAACG", "note": "[G10A C66A]", "yeast fitness": 0.545},
      {"variant": "GUUCCGUUGACGUAAUGGUAACGCGUCUCCCUCCUAAGGAGAAGACUGCGGGUUCGAGUCCCGUAGGGAACG", "note": "[G10A C66G]", "yeast fitness": 0.592},
      {"variant": "GUUCCGUUGACAUAAUGGUAACGCGUCUCCCUCCUAAGGAGAAGACUGCGGGUUCGAGUCCCGUACGGAACG", "note": "[G10A G12A]", "yeast fitness": 0.805},
      {"variant": "GUUCCGUUGACAUAAUGGUAACGCGUCUGCCUCCUAAGGAGAAGACUGCGGGUUCGAGUCCCGUUCGGAACG", "note": "[G10A G12A C29G A65U]", "yeast fitness": "≤ 0.5"},
      {"variant": "GUUCCGUUGACCUAAUGGUAUCGCGUCUCCCUCCUAAGGAGUAGACUGCGGGUUCGAGUCCCGUACGGAACG", "note": "[G10A G12C A21U A42U]", "yeast fitness": "≤ 0.5"},
      {"variant": "GUUCCGUUGACCUAAUGGUAACGCGUCUCCUUCCUAAGGAGAAGACUGCGGGCUCGAGUCCCGUACGGACCG", "note": "[G10A G12C C31U U53C A70C]", "yeast fitness": "≤ 0.5"},
      {"variant": "GUUCCGUUGACGUAAUAGUAACGCGUCUCCCUCCUGAGGCGAAGACUGCGGGUUCGCGUCCAGUACGGAACG", "note": "[G10A G17A A36G A40C A57C C62A]", "yeast fitness": "≤ 0.5"},
      {"variant": "GUUCCGUUGACGUAAUAGUAACGCGUCUCCCUCCUAUGGAGAAGACUGCGGGUUCGAGUCCCGUACGGAACG", "note": "[G10A G17A A37U]", "yeast fitness": "≤ 0.5"},
      {"variant": "GUUCCGUUGACGUAAUAGUAACGCGUCUCCGUCCUAAGGAGAAGACUGCGGGUUCGAGUCCCGUACGGAACG", "note": "[G10A G17A C31G]", "yeast fitness": "≤ 0.5"},
      {"variant": "GUUCCGUUGACGUAAUAGUAACGCGUCUCCCUCCUAAGGAGAAGACUGCGGGUUCGAGUCCCGUAGGGAACG", "note": "[G10A G17A C66G]", "yeast fitness": 0.623},
      {"variant": "GUUCCGUUGACGUAAUAGUAACGCGUCUCCCUCCUAAGCAGAAGCCUGGGGGUUCGAGUCCCGUACGGAACG", "note": "[G10A G17A G39C A45C C49G]", "yeast fitness": "≤ 0.5"},
      {"variant": "GUUCCGUUGACGUAAUAGUAACGCGUCCCGCUCCUAAGGAGAAGCCUGUGGGUUCGAGUCCCGUACGGAACG", "note": "[G10A G17A U28C C30G A45C C49U]", "yeast fitness": "≤ 0.5"},
      {"variant": "GUUCCGUUGACGUAAUAGUAACGCGUCUCCCUCCGGAGGCGAAGACUGCGGGUUCGCGUCCAGUACGGAACG", "note": "[G10A G17A U35G A36G A40C A57C C62A]", "yeast fitness": "≤ 0.5"},
      {"variant": "GUUCCGUUGACGUAAUAGUAACGCGUCUCCCUCCUAAGGAGAAGACUGCGGGUUCGAGGCCUGUACGGAACG", "note": "[G10A G17A U59G C62U]", "yeast fitness": "≤ 0.5"},
      {"variant": "GUUCCGUUGACGUAAUCGUAAUGCGUCUCGCUGCUAAGGAGAAGACUGCGGGUUCGAGUCACGUACGGUACG", "note": "[G10A G17C C22U C30G C33G C61A A69U]", "yeast fitness": "≤ 0.5"},
      {"variant": "GUUCCGUUGACGUAAUCGUAACGCGUCUCGCUGCUAAGGAGAAGACUGCGGGUUCGAGUCACGUACGGUGCG", "note": "[G10A G17C C30G C33G C61A A69U A70G]", "yeast fitness": "≤ 0.5"},
      {"variant": "GUUCCGUUGACGUAAUCGUAACGCGUCUCGCUGCUAAGGAGAAGACUACGGGUUCGAGUCACGUACGGUACG", "note": "[G10A G17C C30G C33G G48A C61A A69U]", "yeast fitness": "≤ 0.5"}
    ]}
  ]
}
